Test results reported in publication PMC4861071 (Chemical communications (Cambridge, England), 2016).
Read-outs that look alike come from different tables or passages of the source.

Columns and labels:
[1] = test system: human renal Caki-1 cancer cell line; assay: Cell viability; type: cell-based; settings: read-out: IC50 Caki-1; 72 h incubation; dissolved in 1% DMSO, diluted with water
Method in brief: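 Growth inhibition measured by BluePresto assay in human renal Caki-1 cancer cells, run in parallel with human colon HCT 116 and DLD1 cancer lines and non-tumorigenic HEK-293T cells. Cells were exposed to test compound for 72 h. Compounds were dissolved in 1% DMSO and diluted with water before addition to the culture medium. Cisplatin reference was dissolved in water.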

[2] = test system: thioredoxin reductase (TrRx); assay: Thioredoxin reductase activity in treated Caki-1 cells; type: cell-based, human; settings: 5 µM, 24 hour incubation
Method in brief: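 Caki-1 cells were incubated with 5 µM test compound or 0.1% DMSO vehicle for 5, 12 and 24 h. Endogenous thioredoxin reductase activity was then assayed in soluble whole-cell lysates. Percent inhibition is relative to vehicle-treated cells at 24 h.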

plasmid (pBR322) DNA = settings: cited from earlier work
[3] = test system: human renal Caki-1 cancer cell line; settings: read-out: IC50 Caki-1; cisplatin dissolved in H2O; ref [24]; cited from earlier work
[4] = test system: non-tumorigenic human embryonic kidney cell lines HEK-293T; settings: read-out: IC50 HEK-293T; cisplatin dissolved in H2O; ref [24]; cited from earlier work

Compound	IC50 [1]	inhibition of thioredoxin reductase activity [2]	also measured
[Ru(p-cymene)Cl2(η^1-dppm)] [compound 9]	35.6 ± 3.7 µM	44%	interaction with plasmid DNA (plasmid (pBR322) DNA; ref [31]): weakly reduced supercoiling in plasmid DNA
[Ru(p-cymene)Cl2(μ-dppm)AuCl] [compound 7]	–	–	interaction with plasmid (pBR322) DNA (plasmid (pBR322) DNA; previously described compounds, ref [26]): lack of interaction
CC(C)c1cccc(C(C)C)c1-n1ccn(-c2c(C(C)C)cccc2C(C)C)[c]1=[Au][Cl] [compound 1, [(IPr)AuCl]]	27.1 ± 2 µM	17%	–
[Ru(p-cymene)Cl2(μ-dppm)Au(IPr)]ClO4 [compound 13]	5.2 ± 0.9 µM	63%	–
N.N.[Cl][Pt][Cl] [cisplatin]	–	–	IC50 [3]: 29 ± 4.11 µM; IC50 [4]: 3.27 ± 0.13 µM
